ChEMBL document CHEMBL1156237, “Antiviral activity of benzimidazole derivatives. II. Antiviral activity of 2-phenylbenzimidazole derivatives” (Bioorg Med Chem, 2010)
Activity calls are given as the source filed them.

What was measured:
[1] = Cytotoxicity against BHK cells after 48 to 96 hrs by MTT assay; format: cell-based, Mesocricetus auratus; details: hamster
Procedure, shortened: (§1)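 Cell seeding: MDBK at 6 × 10^5 cells/mL in MEM-E with 10% horse serum and 1 mM Na pyruvate; BHK at 1 × 10^6 cells/mL in MEM-E with 10% FBS. Serial compound dilutions, 37 °C, 5% CO2. Viability of mock-infected cells by MTT after 48–96 h; CC50 is the concentration reducing viability by 50%.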

[2] = tested on: Human immunodeficiency virus 1; experiment: Antiviral activity against HIV1 3B infected in human MT4 cells assessed as protection from virus-induced cytopathogenicity after 4 days by MTT method; format: functional, organism-based
Procedure, shortened: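 MT-4 cells, 1 × 10^4/well in RPMI with or without serial compound dilutions, infected with HIV-1 IIIB, 100 CCID50 (m.o.i. 0.01). Protection from virus-induced cytopathogenicity read by MTT.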

[3] = Cytotoxicity against african green monkey Vero cells; format: cell-based; details: chlorocebus sabaeus
Procedure, shortened: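 Vero 76 monolayers exposed to serial compound dilutions, run in parallel on the same 24-well plates as the plaque-reduction assays. CC50 is the concentration reducing viability of mock-infected cells by 50%.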

[4] = tested on: Respiratory syncytial virus; experiment: Antiviral activity against RSV A2 infected in african green monkey Vero cells after 5 days by plaque reduction assay; format: functional, organism-based; details: for EC50: human respiratory syncytial virus, A2, Vero, 120 h
Procedure, shortened: (§2)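 Plaque reduction assay. Vero 76 cells at 2 × 10^5/well, grown overnight to confluence in D-MEM with 10% FBS. Infected 2 h with 50–100 PFU/well, unadsorbed virus removed. Overlay of D-MEM with 1% inactivated FBS and 0.75% methylcellulose, with or without serial compound dilutions. Incubated at 37 °C for 3 days (HSV-1 KOS, CVB-2 Ohio-1) or 5 days (RSV A2). Fixed and stained with crystal violet in 50% ethanol; plaques counted; EC50 by linear regression.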

Vaccinia virus = experiment: Antiviral activity against Vaccinia virus Elstree-Lister infected in african green monkey Vero cells after 3 days by plaque reduction assay; format: functional, organism-based; details: Orthopoxvirus vaccinia; for EC50: 72 h
[5] = Cytotoxicity against human MT4 cells after 96 hrs by MTT assay; format: cell-based; details: MT4 cells
Procedure, shortened: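 Exponentially growing MT-4 cells at 1 × 10^5 cells/mL in RPMI-1640 with 10% FCS, exposed to serial compound dilutions at 37 °C, 5% CO2. Viability by MTT after 96 h; CC50 is the concentration reducing viability of mock-infected cells by 50%.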

[6] = tested on: Bovine viral diarrhea virus 1; experiment: Antiviral activity against Bovine viral diarrhea virus NADL infected in MDBK cells assessed as protection from virus-induced cytopathogenicity after 3 to 4 days by MTT method; format: functional, organism-based, Bovine viral diarrhea virus 1-NADL; details: Bovine viral diarrhea virus isolates and strains, MDBK
Procedure, shortened: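 Cytopathogenicity protection assay. MDBK cells at 3 × 10^4/well, grown overnight to confluence. Infected with BVDV NADL at m.o.i. 0.01 in MEM-E with 0.5% inactivated FBS, 1 mM Na pyruvate and 1% kanamycin. Serial compound dilutions added after 1 h. After 3–4 days at 37 °C, viability read by MTT; EC50 is the concentration giving 50% protection.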

Coxsackievirus B2 = experiment: Antiviral activity against Human coxsackievirus B2 Ohio-1 infected in african green monkey Vero cells after 3 days by plaque reduction assay; format: functional, organism-based, Coxsackievirus B2 (strain Ohio-1); details: Enterovirus B, Vero, 72 h; procedure, shortened: as §2
[7] = tested on: Mammalian orthoreovirus 1; experiment: Antiviral activity against Reovirus 1 3651 infected in BHK21 cells assessed as protection from virus-induced cytopathogenicity after 3 to 4 days by MTT method; format: functional, organism-based; details: BHK-21
Poliovirus 1 = experiment: Antiviral activity against Polio virus type1 Sabin strain Chat infected in african green monkey Vero cells after 2 days by plaque reduction assay; format: functional, organism-based, Human poliovirus 1 strain Sabin; details: Enterovirus C, 48 h
[8] = Cytotoxicity against MDBK cells after 48 to 96 hrs by MTT assay; format: cell-based, Bos taurus; details: cattle, MDBK cells; procedure, shortened: as §1
Human alphaherpesvirus 1 = experiment: Antiviral activity against HSV1 KOS infected in african green monkey Vero cells after 3 days by plaque reduction assay; format: functional, organism-based; details: Human alphaherpesvirus 1, KOS, 72 h; procedure, shortened: as §2
[9] = tested on: Vesicular stomatitis virus; experiment: Antiviral activity against VSV Indiana lab infected in african green monkey Vero cells after 2 days by plaque reduction assay; format: functional, organism-based
Yellow fever virus = experiment: Antiviral activity against Yellow fever virus 17D infected in BHK cells assessed as protection from virus-induced cytopathogenicity after 3 to 4 days by MTT method; format: functional, organism-based

SMILES	CC50 [1]	Activity [2]	CC50 [3]	Activity [4]	Activity (Vaccinia virus)	CC50 at 96 h [5]	EC50 [6]	EC50 (Coxsackievirus B2)	Activity [7]	EC50 (Poliovirus 1)	CC50 [8]	EC50 (Human alphaherpesvirus 1)	Activity [9]	EC50 (Yellow fever virus)	EC50 [4]	EC50 (Vaccinia virus)
CCN(CC)CC(=O)Nc1ccc(-c2nc3cc(C(F)(F)F)ccc3n2C)cc1	16 µM	inactive	90 µM	inactive	inactive	9 µM	10 µM	21 µM	inactive	35 µM	57 µM	> 90 µM	inactive	7 µM	–	–
CCC(=O)Nc1ccc(-c2nc3cc(C(F)(F)F)ccc3n2C)cc1	> 100 µM	inactive	> 100 µM	inactive	inactive	8 µM	> 100 µM	> 100 µM	inactive	> 100 µM	> 100 µM	> 100 µM	inactive	> 100 µM	–	–
Cn1c(-c2ccc(NC(=O)CN3CCN(c4ccccc4)CC3)cc2)nc2cc(C(F)(F)F)ccc21	100 µM	inactive	30 µM	inactive	inactive	1.5 µM	> 1.4 µM	3 µM	inactive	2 µM	1.4 µM	> 30 µM	inactive	> 100 µM	–	–
Cn1c(-c2ccc(NC(=O)CN3CCCC3)cc2)nc2cc(C(F)(F)F)ccc21	27 µM	inactive	> 100 µM	inactive	inactive	16 µM	7 µM	13 µM	inactive	50 µM	65 µM	51 µM	inactive	> 27 µM	–	–
COc1ccc(-c2nc3cc(Cl)c(Cl)cc3[nH]2)c(N)c1	> 100 µM	inactive	75 µM	–	–	3 µM	> 6.5 µM	> 75 µM	–	> 75 µM	6.5 µM	> 75 µM	inactive	> 100 µM	> 75 µM	> 75 µM
O=[N+]([O-])c1ccc(-c2nc3ccccc3[nH]2)c([N+](=O)[O-])c1	> 100 µM	inactive	> 100 µM	–	–	7 µM	> 20 µM	40 µM	–	> 100 µM	20 µM	25 µM	inactive	> 100 µM	> 100 µM	> 100 µM
O=[N+]([O-])c1ccc(-c2nc3cc(C(F)(F)F)ccc3n2C23CC4CC(CC(C4)C2)C3)cc1	> 100 µM	inactive	> 100 µM	–	–	≥ 100 µM	> 100 µM	> 100 µM	–	> 100 µM	> 100 µM	> 100 µM	inactive	> 100 µM	> 100 µM	> 100 µM
COc1ccc(-c2nc3cc(Cl)c(Cl)cc3[nH]2)cc1	18 µM	inactive	30 µM	–	–	1 µM	> 2.5 µM	10 µM	–	> 30 µM	2.5 µM	20 µM	inactive	> 18 µM	> 30 µM	> 30 µM
COc1ccc(-c2nc3cc(C(F)(F)F)ccc3[nH]2)cc1	> 100 µM	inactive	15 µM	–	–	2 µM	1 µM	7 µM	–	> 15 µM	> 100 µM	> 15 µM	inactive	> 100 µM	> 15 µM	> 15 µM
